According to ChEMBL document CHEMBL2390929, “New nitric oxide donating 1,2,4-triazole/oxime hybrids: synthesis, investigation of anti-inflammatory, ulceroginic liability and antiproliferative activities” (Bioorg Med Chem, 2013):

Experiments:
HOP-62 = assay: Cytotoxicity against human HOP62 cells assessed as cell growth at 10^-5 M after 48 hrs by SRB assay; type: functional; details: HOP-62, 48 h, read-out: Activity
Outline: (§1)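 NCI 60-cell-line primary one-dose screen across nine tumour subpanels. Compound added at a single concentration of 10^-5 M and cultures incubated 48 h. Endpoint was sulforhodamine B protein staining read spectrophotometrically, with growth expressed as percent of untreated control cells.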

SF-268 = assay: Cytotoxicity against human SF268 cells assessed as cell growth at 10^-5 M after 48 hrs by SRB assay; type: functional; details: SF-268, 48 h, read-out: Activity; outline: as §1
HCC 2998 = assay: Cytotoxicity against human HCC2998 cells assessed as cell growth at 10^-5 M after 48 hrs by SRB assay; type: functional; details: HCC 2998, 48 h, read-out: Activity; outline: as §1
COLO 205 = assay: Cytotoxicity against human COLO205 cells assessed as cell growth at 10^-5 M after 48 hrs by SRB assay; type: functional; details: COLO 205, 48 h, read-out: Activity; outline: as §1
MOLT-4 = assay: Cytotoxicity against human MOLT4 cells assessed as cell growth at 10^-5 M after 48 hrs by SRB assay; type: functional; details: MOLT-4, 48 h, read-out: Activity; outline: as §1
[1] = Cytotoxicity against human EKVX cells assessed as cell growth at 10^-5 M after 48 hrs by SRB assay; type: functional; details: read-out: Activity; outline: as §1
NCI-H23 = assay: Cytotoxicity against human NCI-H23 cells assessed as cell growth at 10^-5 M after 48 hrs by SRB assay; type: functional; details: NCI-H23, 48 h, read-out: Activity; outline: as §1
BT-549 = assay: Cytotoxicity against human BT549 cells assessed as cell growth at 10^-5 M after 48 hrs by SRB assay; type: functional; details: BT-549, 48 h, read-out: Activity; outline: as §1
[2] = Induction of nitric oxide release in phosphate buffer at pH 7.4 at 0.1 mM after 3 hrs by Griess method in presence of 0.5 mM of N-acetylcysteine; type: physicochemical; details: pH 7.4, 3 h, 100 µM
Outline: (§2)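 Compound in DMF diluted to final 10^-4 M in 1:1 50 mM phosphate buffer pH 7.4/MeOH with 5×10^-4 M N-acetylcysteine, 37 °C. Aliquot mixed with Griess reagent, 10 min at room temperature, A546 read. Nitrite quantified against sodium nitrite standards (10–80 nmol/mL); NO expressed as mol/mol. n = 4 reaction mixtures per compound.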

MCF7 = assay: Cytotoxicity against human MCF7 cells assessed as cell growth at 10^-5 M after 48 hrs by SRB assay; type: functional; details: MCF7, 48 h, read-out: Activity; outline: as §1
A549 = assay: Cytotoxicity against human A549 cells assessed as cell growth at 10^-5 M after 48 hrs by SRB assay; type: functional; details: A549, 48 h, read-out: Activity; outline: as §1
OVCAR-3 = assay: Cytotoxicity against human OVCAR3 cells assessed as cell growth at 10^-5 M after 48 hrs by SRB assay; type: functional; details: OVCAR-3, 48 h, read-out: Activity; outline: as §1
[3] = Induction of nitric oxide release in phosphate buffer at pH 7.4 at 0.1 mM after 2 hrs by Griess method in presence of 0.5 mM of N-acetylcysteine; type: physicochemical; details: pH 7.4, 2 h, 100 µM; outline: as §2
U-251 = assay: Cytotoxicity against human U251 cells assessed as cell growth at 10^-5 M after 48 hrs by SRB assay; type: functional; details: U-251, 48 h, read-out: Activity
Outline: (§3)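 NCI-60 one-dose screen across nine tumour subpanels. Each agent added once at 10^-5 M, cultures incubated 48 h. Endpoint is sulforhodamine B protein staining read spectrophotometrically. Output is percent growth of treated cells relative to untreated controls.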

SK-MEL-28 = assay: Cytotoxicity against human SK-MEL-28 cells assessed as cell growth at 10^-5 M after 48 hrs by SRB assay; type: functional; details: SK-MEL-28, 48 h, read-out: Activity; outline: as §3
DU-145 = assay: Cytotoxicity against human DU145 cells assessed as cell growth at 10^-5 M after 48 hrs by SRB assay; type: functional; details: DU-145, 48 h, read-out: Activity; outline: as §1
SNB-19 = assay: Cytotoxicity against human SNB19 cells assessed as cell growth at 10^-5 M after 48 hrs by SRB assay; type: functional; details: SNB-19, 48 h, read-out: Activity; outline: as §3
ACHN = assay: Cytotoxicity against human ACHN cells assessed as cell growth at 10^-5 M after 48 hrs by SRB assay; type: functional; details: read-out: Activity; outline: as §1
SF-295 = assay: Cytotoxicity against human SF295 cells assessed as cell growth at 10^-5 M after 48 hrs by SRB assay; type: functional; details: SF-295, 48 h, read-out: Activity; outline: as §1
Rattus norvegicus [4] = assay: Antiinflammatory activity in albino rat assessed as inhibition of carrageenan-induced paw edema at 0.28 mmol/kg, po after 2 hrs relative to control; type: functional
Outline: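 Adult male albino rats (120–140 g), four per group, fasted 24 h with water allowed. Test agent suspended in 0.5% w/v aqueous CMC and given orally at 0.28 mmol/kg; controls received CMC alone. After 30 min, 0.1 mL fresh 1% carrageenan in saline was injected subplantar into the right hind paw and saline into the left. Paw thickness was measured by Vernier caliper; % inhibition = [(VR−VL)control − (VR−VL)treated]/(VR−VL)control ×100. Mean ± SEM, one-way ANOVA.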

HCT-116 = assay: Cytotoxicity against human HCT116 cells assessed as cell growth at 10^-5 M after 48 hrs by SRB assay; type: functional; details: HCT-116, 48 h, read-out: Activity; outline: as §1
SNB-75 = assay: Cytotoxicity against human SNB75 cells assessed as cell growth at 10^-5 M after 48 hrs by SRB assay; type: functional; details: SNB-75, 48 h, read-out: Activity; outline: as §3
Hs-578T = assay: Cytotoxicity against human Hs578T cells assessed as cell growth at 10^-5 M after 48 hrs by SRB assay; type: functional; details: read-out: Activity; outline: as §1
Rattus norvegicus [5] = assay: Gastrointestinal toxicity in albino rat assessed as ulcer index at 0.28 mmol/kg, po (reference value: 0.60 +/- 0.05); type: organism-based; details: in vivo
RXF 393 = assay: Cytotoxicity against human RXF393 cells assessed as cell growth at 10^-5 M after 48 hrs by SRB assay; type: functional; details: RXF 393, 48 h, read-out: Activity; outline: as §1
T47D = assay: Cytotoxicity against human T47D cells assessed as cell growth at 10^-5 M after 48 hrs by SRB assay; type: functional; details: read-out: Activity; outline: as §3
OVCAR-5 = assay: Cytotoxicity against human OVCAR5 cells assessed as cell growth at 10^-5 M after 48 hrs by SRB assay; type: functional; details: OVCAR-5, 48 h, read-out: Activity; outline: as §1
SN12C = assay: Cytotoxicity against human SN12C cells assessed as cell growth at 10^-5 M after 48 hrs by SRB assay; type: functional; details: read-out: Activity; outline: as §3
[6] = Induction of nitric oxide release in phosphate buffer at pH 7.4 at 0.1 mM after 4 hrs by Griess method in presence of 0.5 mM of N-acetylcysteine; type: physicochemical; details: pH 7.4, 4 h, 100 µM; outline: as §2
SK-MEL-5 = assay: Cytotoxicity against human SK-MEL-5 cells assessed as cell growth at 10^-5 M after 48 hrs by SRB assay; type: functional; details: SK-MEL-5, 48 h, read-out: Activity; outline: as §3

SMILES | growth at 10 µM (HOP-62) | growth at 10 µM (SF-268) | growth at 10 µM (HCC 2998) | growth at 10 µM (COLO 205) | growth at 10 µM (MOLT-4) | growth at 10 µM [1] | growth at 10 µM (NCI-H23) | growth at 10 µM (BT-549) | Activity [2] | growth at 10 µM (MCF7) | growth at 10 µM (A549) | growth at 10 µM (OVCAR-3) | Activity [3] | growth at 10 µM (U-251) | growth at 10 µM (SK-MEL-28) | growth at 10 µM (DU-145) | growth at 10 µM (SNB-19) | growth at 10 µM (ACHN) | inhibition in vivo at 280 µmol/kg (Rattus norvegicus [4]) | growth at 10 µM (HCT-116) | also measured
O/N=C(/CSc1nnc(-c2ccccc2)n1-c1ccccc1)c1ccccc1 | 109% | 104% | 121% | 107% | 84.8% | 95.4% | 103% | 111% | 0.12 mol/mol | 129% | 88.6% | 92.3% | 0.1 mol/mol | 82.3% | 118% | 99.2% | 84.8% | 117% | 63% | 92.3% | growth at 10 µM (SF-295): 88%; growth at 10 µM (SNB-75): 115%; growth at 10 µM (Hs-578T): 82.9%; UI (Rattus norvegicus [5]): 2.53; growth at 10 µM (RXF 393): 108%; growth at 10 µM (T47D): 98%; growth at 10 µM (OVCAR-5): 125%; growth at 10 µM (SN12C): 99.7%; Activity [6]: 0.13 mol/mol; growth at 10 µM (SK-MEL-5): 89.2%
COc1ccc(-c2nnc(SC/C(=N/O)c3ccccc3)n2-c2ccccc2)cc1 | 111% | 117% | 112% | 116% | 70.3% | 102% | 106% | 90.5% | 0.09 mol/mol | 104% | 85% | 111% | 0.08 mol/mol | 98.6% | 117% | 119% | 97.3% | 107% | 63% | 93.2% | growth at 10 µM (SF-295): 89.5%; growth at 10 µM (SNB-75): 103%; growth at 10 µM (Hs-578T): 107%; UI (Rattus norvegicus [5]): 7.57; growth at 10 µM (RXF 393): 108%; growth at 10 µM (T47D): 86%; growth at 10 µM (OVCAR-5): 109%; growth at 10 µM (SN12C): 97.9%; Activity [6]: 0.15 mol/mol; growth at 10 µM (SK-MEL-5): 93.9%
COc1ccc(-c2nnc(SC/C(=N/O)c3ccccc3)n2-c2ccccc2)cc1OC | 99.2% | 110% | 114% | 100% | 81.8% | 101% | 98% | 92.4% | 0.18 mol/mol | 100% | 90.1% | 106% | 0.17 mol/mol | 101% | 113% | 114% | 101% | 95.4% | 61% | 92% | growth at 10 µM (SNB-75): 91.4%; growth at 10 µM (Hs-578T): 105%; UI (Rattus norvegicus [5]): 5.71; growth at 10 µM (RXF 393): 102%; growth at 10 µM (T47D): 90.1%; growth at 10 µM (OVCAR-5): 100%; growth at 10 µM (SN12C): 94.5%; Activity [6]: 0.19 mol/mol; growth at 10 µM (SK-MEL-5): 85.8%
COc1cc(-c2nnc(SC/C(=N/O)c3ccccc3)n2-c2ccccc2)cc(OC)c1OC | 101% | 114% | 108% | 108% | 81.7% | 97.9% | 92.5% | 85.3% | 0.12 mol/mol | 101% | 94.7% | 114% | 0.11 mol/mol | 94.1% | 90.3% | 123% | 95.2% | 99.3% | 61% | 92.7% | growth at 10 µM (SF-295): 93.1%; growth at 10 µM (SNB-75): 84.5%; growth at 10 µM (Hs-578T): 103%; UI (Rattus norvegicus [5]): 5.52; growth at 10 µM (RXF 393): 105%; growth at 10 µM (T47D): 88.8%; growth at 10 µM (OVCAR-5): 115%; growth at 10 µM (SN12C): 95.8%; Activity [6]: 0.14 mol/mol; growth at 10 µM (SK-MEL-5): 84.6%
C=CCn1c(SC/C(=N\O)c2ccccc2)nnc1-c1ccc(OC)c(OC)c1 | 92.2% | 105% | 100% | 106% | 85.3% | 101% | 91.5% | 124% | 0.17 mol/mol | 105% | 98.1% | 110% | 0.15 mol/mol | 94.2% | 99% | 114% | 99.5% | 97.8% | 57% | 112% | growth at 10 µM (SF-295): 104%; growth at 10 µM (SNB-75): 86.9%; growth at 10 µM (Hs-578T): 97.3%; UI (Rattus norvegicus [5]): 1.82; growth at 10 µM (RXF 393): 117%; growth at 10 µM (T47D): 90.4%; growth at 10 µM (OVCAR-5): 107%; growth at 10 µM (SN12C): 98.2%; Activity [6]: 0.17 mol/mol; growth at 10 µM (SK-MEL-5): 101%
CCn1c(SC/C(=N/O)c2ccccc2)nnc1-c1ccccc1 | 111% | 108% | 96.6% | 115% | 94.8% | 90.6% | 103% | 115% | 0.12 mol/mol | 112% | 101% | 121% | 0.08 mol/mol | 102% | 106% | 107% | 99% | 105% | 69% | 101% | growth at 10 µM (SF-295): 109%; growth at 10 µM (SNB-75): 87.8%; growth at 10 µM (Hs-578T): 101%; UI (Rattus norvegicus [5]): 1.78; growth at 10 µM (RXF 393): 117%; growth at 10 µM (T47D): 120%; growth at 10 µM (OVCAR-5): 96.8%; growth at 10 µM (SN12C): 88.5%; Activity [6]: 0.13 mol/mol; growth at 10 µM (SK-MEL-5): 100%
